# SENP8 block-1: inhibitors of human SENP8 protease; inhibition, % at 20 µM; AID 602440; recombinant SENP8, Nedd8 substrate fluorescence; 360,000 tested, 0.64% active; Q96LD8; in the data active = inhibition mostly above about 40%, no sharp cut-off; inactive = mostly below about 27%
# SENP7 block: blocks the human protease SENP7; inhibition, % at 5 µM; 330,000 tested, 1.5% active; recombinant SENP7, Z-RLRGG-aminoluciferin luminescence, 40 min; AID 434973;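 active = inhibition above about 50% at the single test dose, limit read from the data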;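 note: plate controls were DMSO with enzyme for no effect and no enzyme buffer wells for full effect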
# SENP1 inh: blocks the human SENP1 SUMO protease catalytic domain; Q9P0U3; recombinant SENP1 catalytic domain, CyPet-SUMO1-YPet FRET cleavage; inhibition, % at 10 µM; 360,000 tested, 0.21% active; AID 624204;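 active = inhibition at least 30% at 10 µM, raw YFP signal under a set limit, fluorescence ratio 0.5 to 1.5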;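 note: 0% = enzyme with DMSO and 100% = no enzyme wells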
# Target sequence (Q9P0U3 419-644 limits assumed): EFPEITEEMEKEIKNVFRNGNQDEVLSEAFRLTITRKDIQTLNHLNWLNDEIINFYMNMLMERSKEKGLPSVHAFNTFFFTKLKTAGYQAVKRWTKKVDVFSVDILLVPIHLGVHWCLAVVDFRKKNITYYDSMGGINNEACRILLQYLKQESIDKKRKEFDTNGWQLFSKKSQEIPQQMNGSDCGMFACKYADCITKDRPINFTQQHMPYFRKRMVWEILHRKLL
#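 Test system: hSENP1 catalytic domain, recombinant; Amount: 20 pM final SENP1 enzyme; Medium: Tris pH 8 buffer plus EDTA, NaCl, BME, BSA, NP40, catalase; Schedule: 50 min enzyme reaction, room temperature, light-protected; Technique: FRET fluorescence in CFP and YFP emission channels; Controls: no-enzyme wells low, DMSO-plus-enzyme wells high control.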
# SENP6 inh: SENP6 protease inhibition; 330,000 tested, 1.8% active; inhibition, % at 10 µM; AID 2599; Recombinant SENP6 catalytic domain, aminoluciferin luminescence; Q9GZR1;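 active = inhibition above about 50% at the single tested dose, limit read from the data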;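 note: plate controls were DMSO wells with enzyme for no effect and DMSO wells lacking enzyme for full effect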
# Target sequence (Q9GZR1 628-1112 limits assumed): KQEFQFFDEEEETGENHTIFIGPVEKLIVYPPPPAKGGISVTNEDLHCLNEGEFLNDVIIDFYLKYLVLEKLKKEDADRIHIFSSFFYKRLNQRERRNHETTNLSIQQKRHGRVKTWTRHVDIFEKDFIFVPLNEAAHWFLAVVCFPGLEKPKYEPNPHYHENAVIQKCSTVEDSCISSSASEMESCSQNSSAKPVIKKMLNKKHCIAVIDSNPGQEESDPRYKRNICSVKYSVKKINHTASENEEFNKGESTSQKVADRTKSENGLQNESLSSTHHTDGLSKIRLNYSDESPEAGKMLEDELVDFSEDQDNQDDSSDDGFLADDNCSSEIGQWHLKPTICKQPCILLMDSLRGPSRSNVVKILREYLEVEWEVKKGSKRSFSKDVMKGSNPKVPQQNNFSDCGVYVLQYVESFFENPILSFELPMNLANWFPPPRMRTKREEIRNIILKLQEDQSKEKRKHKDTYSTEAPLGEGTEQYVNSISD
# CendR NRP1 mod: NRP-1/CendR interaction modulation; FAM-RPARPAR peptide binding to NRP-1, fluorescence polarization; 360,000 tested, 0.85% active; inhibition, % at 25 µM; O14786;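 active = inhibition or corrected inhibition above about 18%, plus a signal ratio from 0.5 to 1.5, limit read from the data, passing the limit was not always enough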
# SENP8 block-2: blocks the human protease SENP8; inhibition, % at 10 µM; 330,000 tested, 1.2% active; purified SENP8, Z-RLRGG-aminoluciferin cleavage, luminescence; Q96LD8; AID 2540; in the data active = inhibition above about 50%
# SENP8 conf: confirmation of human SENP8 protease inhibitors; 6,200 tested, 40% active; AID 488912; inhibition, % at 12.5 µM; Recombinant SENP8, Z-RLRGG-aminoluciferin luminescence, 60 min; shares compounds with SENP7 block;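 active = mean inhibition across replicates above about 50%, limit read from the data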
# SENP6 conf: confirmation of human SENP6 protease inhibitors | shares compounds with SENP7 block | recombinant SENP6, Z-RLRGG-aminoluciferin luminescence | inhibition, % at 12.5 µM | 6,200 tested, 58% active
# SENP7 conf: confirmation of human SENP7 protease inhibitors; shares compounds with SENP7 block; recombinant SENP7, Z-RLRGG-aminoluciferin luminescence, 40 min; inhibition, % at 12.5 µM; 6,200 tested, 69% active; AID 488917
# Casp3 SENP sel: inhibits human caspase-3 in SENP selectivity test. shares compounds with SENP7 block. purified caspase-3, Z-DEVD-aminoluciferin luminescence, 60 min. inhibition, % at 12.5 µM. 6,200 tested, 60% active;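 active = mean inhibition above about 50%, limit read from the data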;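 note: plate controls were enzyme with DMSO for no effect and wells without caspase-3 for full effect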
# Luc interf: counter-screen for SENP inhibitors: luminescence interference; shares compounds with SENP7 block; Pre-incubated SENP8/Z-RLRGG-aminoluciferin, luciferase luminescence interference; inhibition, % at 12.5 µM; 6,200 tested, 39% active; AID 488919;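 active = mean inhibition above about 50% when retested at one dose, limit read from the data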;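 note: plate controls were DMSO wells with completed reaction for no effect and substrate without enzyme for full effect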
# Starred values were filed as active, the others as inactive; i = inactive; . = no result shown. Hits are enriched below; roughly 3.3% of the tested compounds scored in any of these assays.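 Rule for the calls, unless noted: active = mean inhibition above about 50% in the one-dose retest (limit read from the data); inactive = the rest.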
SMILES,SENP8 block-1,SENP7 block,SENP1 inh,SENP6 inh,CendR NRP1 mod,SENP8 block-2,SENP8 conf,SENP6 conf,SENP7 conf,Casp3 SENP sel,Luc interf
CCn1c(N2CCN(C(c3ccccc3)c3ccccc3)CC2)nc2c1c(=O)[nH]c(=O)n2C,23.1,.,-1.6,.,-13.9,.,.,.,.,.,.
CCC(=O)Nc1nc(-c2ccc3c(c2)OCCO3)cs1,23.0,11.2,2.9,26.7,-0.1,25.3,.,.,.,.,.
Cc1cccc(C)c1NC(=O)C(c1ccccc1OC(F)(F)F)N1CCN(C)CC1 (stereo unspecified),20.7,.,3.4,.,7.7,.,.,.,.,.,.
CC(=O)Nc1ccc(S(=O)(=O)N2CCSC2c2ccccc2Cl)cc1 (stereo unspecified),8.2,-9.4,2.1,-7.3,-2.3,-4.4,.,.,.,.,.
O=C(N/N=C/c1cccs1)c1n[nH]c2c1CCCC2,22.8,91.8*,-0.4,88.9*,4.1,84.0*,7.1,89.4*,99.5*,96.4*,54.4*
O=C(Nc1nc2ccccc2s1)c1cnccn1,10.0,8.2,1.4,96.6*,6.1,93.0*,6.4,56.4*,75.7*,79.1*,39.6
Cc1cc(=O)[nH]c(-n2[nH]c(C)cc2=O)n1,24.9,2.0,1.7,-1.7,-1.9,-0.8,.,.,.,.,.
CC(=O)c1cnc2cc(-c3ccc(C)cc3)nn2c1C,-267.9,-0.5,-0.6,66.7*,3.8,44.7,50.4*,33.4,72.5*,66.1*,16.8
COc1cccc(CNC(=O)COC(=O)c2cc([N+](=O)[O-])ccc2N2CCCC2)c1,16.6,-2.0,-3.8,9.4,-11.1,0.9,.,.,.,.,.
CCCCCCCCN1C(=O)[C@H](CC(=O)NCCc2ccccc2OC)C[C@@]2(C(=O)OCC)CCC=C12,13.7,.,-1.7,.,-10.4,.,.,.,.,.,.
O=C(Nc1ccc(F)c(F)c1)c1ccc2c(c1)OCO2,5.2,-4.7,1.1,71.1*,3.3,66.9*,73.4*,74.4*,90.8*,76.1*,48.2
O=C(Nc1nnc(-c2ccccc2)s1)c1ccccc1O,-250.3,63.3*,-2.5,80.0*,1.1,84.5*,17.2,29.8,15.2,16.3,7.0
CC(c1ccccc1)N1C(=O)c2ccc(C(=O)Nc3ccccc3C(=O)O)cc2C1=O (stereo unspecified),6.4,21.4,-1.8,69.9*,-33.8,68.5*,75.7*,70.6*,84.6*,41.1,76.9*
O=c1c2ccccc2cnn1-c1ccc(Cl)cc1,-3.6,57.4*,3.5,58.9*,-16.6,34.1,23.4,61.5*,73.3*,78.9*,33.2
CC1(C(=O)Nc2ccc3c(c2)OCCO3)CN(S(C)(=O)=O)CC(=O)N1CCc1ccccc1 (stereo unspecified),4.9,.,-3.0,.,-8.7,.,.,.,.,.,.
Cc1cccc(S(=O)(=O)NC(=O)C2(C)CCN2C(=O)c2c(C)noc2C)c1 (stereo unspecified),9.4,.,0.4,.,0.7,.,.,.,.,.,.
Cc1ccc(N=Nc2c(C)[nH]n(C(N)=S)c2=O)cc1C,57.3*,78.2*,4.4,89.6*,-4.5,77.8*,61.2*,54.3*,67.2*,73.2*,15.9
COc1cc(NC(=O)/C=C/c2ccccc2[N+](=O)[O-])cc(OC)c1,13.7,62.5*,1.3,73.1*,-7.5,55.3*,11.0,7.5,-3.1,0.1,0.4
c1ccc(N=Nc2ccc3cccccc2-3)cc1,24.3,67.7*,3.7,54.1*,5.2,45.0,56.4*,68.3*,86.4*,33.7,49.1
COc1cc(OC)cc(C2=Cc3ccccc3C(CC(=O)c3ccco3)N2c2ccc(-c3cccnc3)cc2)c1 (stereo unspecified),-127.4,.,-3.1,.,-5.4,.,.,.,.,.,.
O=C(CCCc1ccccc1)Nc1cccc(C(=O)O)c1,8.5,92.8*,1.1,88.8*,11.3,81.9*,92.7*,92.6*,100.0*,49.5,92.0*
Cc1cccc(Nc2nc3c(s2)CCCC3)c1,6.1,.,-6.9,.,-2.3,.,.,.,.,.,.
CN1c2cccc3cccc(c23)N(C)C1(C)C,-320.5,37.0,3.9,72.5*,-5.4,11.6,-3.4,3.9,-3.6,-3.9,-4.8
COC(=O)C1CCN(C2CN(Cc3ccc([N+](=O)[O-])cc3)S(=O)(=O)C2)CC1 (stereo unspecified),9.2,.,5.3,.,18.0,.,.,.,.,.,.
CC(C)CCN1C(=O)c2ccc(C(=O)Nc3ccccc3C(=O)O)cc2C1=O,22.0,-0.9,2.5,73.8*,-6.8,65.9*,76.3*,76.8*,85.8*,60.1*,76.7*
SMILES,SENP8 block-1,SENP7 block,SENP1 inh,SENP6 inh,CendR NRP1 mod,SENP8 block-2,SENP8 conf,SENP6 conf,SENP7 conf,Casp3 SENP sel,Luc interf
C/C(=N\NC(=O)c1cc(-c2ccc(Br)s2)[nH]n1)c1ccncc1,9.0,3.2,1.0,-14.0,8.5,-5.6,.,.,.,.,.
CCn1cnc2cc(NCc3nc4ccccc4n3C)ccc21,-19.7,2.6,-17.0,72.0*,17.5,68.2*,77.6*,77.4*,92.6*,91.9*,78.3*
O=c1[nH]c(SCc2ccc(Cl)cc2)nc2ccsc12,.,33.6,.,78.4*,.,63.0*,12.5,67.2*,88.2*,49.5,7.4
CC(=O)N[C@@H](Cc1c[nH]c2ccccc12)C(=O)OCC(=O)Nc1cc(C)on1,6.6,.,4.5,.,7.4,.,.,.,.,.,.
CC(=O)c1ccc(COC(=O)c2cc3ccccc3oc2=O)cc1,-100.6,13.2,-5.5,4.3,-19.2,-13.5,.,.,.,.,.
CC(=O)N1CCCC(C)(C(=O)N(C)Cc2cccc3ccccc23)C1 (stereo unspecified),17.9,.,2.2,.,0.5,.,.,.,.,.,.
O=C(Nc1ccc2oc(-c3ccccc3Cl)nc2c1)c1ncn[nH]1,-257.1,23.6,-1.1,52.1*,-21.7,34.9,24.2,20.5,28.5,25.7,0.5
COc1ccc(C(=O)C(=O)N2CCN(C(=O)OCc3ccccc3)CC2)cc1,22.0,.,1.5,.,11.6,.,.,.,.,.,.
O=C(CCc1ccccc1)Nc1ccc2c(c1)OCO2,7.1,4.9,-0.6,10.5,1.6,-1.0,.,.,.,.,.
C=CCn1cnnc1SCC(=O)Nc1cccnc1Cl,.,4.9,.,-11.7,.,-6.8,.,.,.,.,.
Cc1ccc(-c2nc(-c3ccncc3)no2)cc1Cl,11.9,54.8*,-1.4,29.9,-3.1,23.4,22.7,20.2,34.7,38.6,10.8
Cc1ccc(C2=NN(S(C)(=O)=O)C(c3ccc4c(c3)OCO4)C2)cc1 (stereo unspecified),11.9,59.4*,-9.0,67.5*,-137.5,49.6,34.0,62.8*,89.8*,70.6*,41.8
O=[N+]([O-])c1ccc(O)c(/C=N/Nc2nn[nH]n2)c1,6.8,-1.6,4.3,0.9,21.2,0.2,.,.,.,.,.
CN(CC(=O)Nc1ccccc1Br)C(=O)c1ccccc1OCc1ccc(Cl)cc1,-0.7,.,1.6,.,3.3,.,.,.,.,.,.

# Source: PubChem
